Source: ChEMBL document CHEMBL4190366, “Discovery and synthesis of novel Wogonin derivatives with potent antitumor activity in vitro” (Eur J Med Chem, 2017)
Calls of active or inactive are those of the source. No cut-off for these calls is given here.

Columns and labels:
HepG2 [1] = assay: Induction of apoptosis in human HepG2 cells assessed as apoptosis level at 2 to 4 uM incubated for 24 hrs by FITC-labelled Annexin V/PI staining based flow cytometry; assay type: functional, cell-based
Summary of the method: (§1)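 HepG2 treated 24 h with 2, 4 or 6 µM; 0.1% DMSO vehicle control. Stained with FITC-Annexin V/PI and analysed by flow cytometry 10-15 min after staining. Annexin V+/PI- counted as early/median apoptotic, Annexin V+/PI+ as late apoptotic.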

[2] = target: Cyclin-dependent kinase 2 (Homo sapiens, UniProt P24941); assay: Inhibition of CDK2 (unknown origin)
Summary of the method: (§2)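 Kinase profiling run as a contract service, with ATP at the Km of each kinase.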

HepG2 [3] = assay: Ratio of cytotoxicity in human HepG2 cells at 5 uM in presence of 5 mM NAC incubated for 48 hrs by MTT assay to cytotoxicity in human HepG2 cells at 5 uM in absence of 5 mM NAC incubated for 48 hrs by MTT assay; assay type: functional
Summary of the method: (§3)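 HepG2 cells incubated 48 h with compound at 1, 5 or 10 µM, with or without 5 mM N-acetylcysteine. Ratio is cell viability with NAC divided by viability with compound alone at the same concentration.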

[4] = target: Hepatocyte growth factor receptor (Homo sapiens, UniProt P08581); assay: Inhibition of c-Met (unknown origin); summary of the method: as §2
Sequence of Hepatocyte growth factor receptor (P08581 whole entry): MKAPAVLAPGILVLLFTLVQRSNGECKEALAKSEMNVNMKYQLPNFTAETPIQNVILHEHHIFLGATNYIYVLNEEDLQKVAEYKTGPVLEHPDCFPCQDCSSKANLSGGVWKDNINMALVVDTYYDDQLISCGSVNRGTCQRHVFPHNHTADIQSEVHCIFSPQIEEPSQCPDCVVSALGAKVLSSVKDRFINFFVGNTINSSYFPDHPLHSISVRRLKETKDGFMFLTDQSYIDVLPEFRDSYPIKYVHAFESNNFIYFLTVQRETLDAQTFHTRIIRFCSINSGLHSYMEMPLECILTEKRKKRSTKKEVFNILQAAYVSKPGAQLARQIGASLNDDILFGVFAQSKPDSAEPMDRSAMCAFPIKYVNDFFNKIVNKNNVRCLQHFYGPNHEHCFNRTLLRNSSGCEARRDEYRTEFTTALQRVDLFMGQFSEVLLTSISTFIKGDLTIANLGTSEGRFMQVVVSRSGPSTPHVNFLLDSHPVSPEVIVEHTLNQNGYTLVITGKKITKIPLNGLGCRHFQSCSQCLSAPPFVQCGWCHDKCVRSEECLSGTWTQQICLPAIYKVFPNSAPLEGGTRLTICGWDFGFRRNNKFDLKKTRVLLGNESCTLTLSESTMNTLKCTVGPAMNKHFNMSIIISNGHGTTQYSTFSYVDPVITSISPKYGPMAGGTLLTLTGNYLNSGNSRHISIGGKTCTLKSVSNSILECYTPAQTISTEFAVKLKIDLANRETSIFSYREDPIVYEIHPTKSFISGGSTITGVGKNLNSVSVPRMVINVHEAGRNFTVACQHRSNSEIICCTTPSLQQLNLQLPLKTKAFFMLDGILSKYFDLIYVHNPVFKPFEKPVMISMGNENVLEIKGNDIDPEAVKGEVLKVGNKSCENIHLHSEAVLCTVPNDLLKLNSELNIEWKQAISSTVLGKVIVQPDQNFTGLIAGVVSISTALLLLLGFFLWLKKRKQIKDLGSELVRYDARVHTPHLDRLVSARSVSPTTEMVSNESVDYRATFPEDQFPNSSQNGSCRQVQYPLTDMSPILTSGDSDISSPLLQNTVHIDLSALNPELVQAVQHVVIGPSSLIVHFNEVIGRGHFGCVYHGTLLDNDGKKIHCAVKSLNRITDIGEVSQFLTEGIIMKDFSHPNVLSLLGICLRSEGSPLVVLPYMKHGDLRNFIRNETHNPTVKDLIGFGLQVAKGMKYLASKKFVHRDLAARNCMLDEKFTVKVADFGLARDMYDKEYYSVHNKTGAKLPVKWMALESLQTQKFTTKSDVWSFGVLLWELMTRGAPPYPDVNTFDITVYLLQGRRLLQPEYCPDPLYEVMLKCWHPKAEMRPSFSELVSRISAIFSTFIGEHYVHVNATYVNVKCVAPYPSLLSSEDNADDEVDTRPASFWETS

[5] = Selectivity index, ratio of IC50 for human LO2 cells to IC50 for mouse B16 cells; assay type: toxicity; conditions: LO2 cells versus B16 cells, read-out: Ratio IC50
Summary of the method: (§4)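 Selectivity ratio is L02 IC50 divided by cancer-cell IC50, each taken from the MTT viability assay.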

[6] = Selectivity index, ratio of IC50 for human LO2 cells to IC50 for human A549 cells; assay type: toxicity; conditions: LO2 cells versus A549 cells, read-out: Ratio IC50; summary of the method: as §4
HepG2 [7] = assay: Induction of apoptosis in human HepG2 cells assessed as apoptosis level incubated for 24 hrs by FITC-labelled Annexin V/PI staining based flow cytometry; assay type: functional, cell-based; summary of the method: as §1
L02 [8] = assay: Cytotoxicity in human LO2 cells assessed as reduction in cell viability at 30 uM incubated for 48 hrs by MTT assay; assay type: cell-based; conditions: l02, 48 h
Summary of the method: (§5)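 Normal hepatic L02 cells incubated with compound for 48 h. Cell viability measured across a concentration series.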

B16 = assay: Cytotoxicity in mouse B16 cells assessed as reduction in cell viability incubated for 72 hrs by MTT assay; assay type: functional, cell-based
Summary of the method: (§6)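 Cells pre-incubated 24 h at 37 °C, 5% CO2, then exposed to a range of compound concentrations for 72 h. Viability read as mitochondrial MTT-to-formazan conversion, absorbance at 570 nm.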

HepG2 [9] = assay: Cytotoxicity in human HepG2 cells assessed as reduction in cell viability incubated for 72 hrs by MTT assay; assay type: functional, cell-based; summary of the method: as §6
L02 [10] = assay: Cytotoxicity in human LO2 cells assessed as reduction in cell viability at 15 uM incubated for 48 hrs by MTT assay; assay type: cell-based; conditions: l02, 48 h; summary of the method: as §5
MCF7 = assay: Cytotoxicity in human MCF7 cells assessed as reduction in cell viability incubated for 72 hrs by MTT assay; assay type: functional, cell-based; summary of the method: as §6
[11] = Selectivity index, ratio of IC50 for human LO2 cells to IC50 for human HepG2 cells; assay type: toxicity; conditions: LO2 cells versus HepG2 cells, read-out: Ratio IC50; summary of the method: as §4
[12] = target: Cyclin-dependent kinase 9 (Homo sapiens, UniProt P50750); assay: Inhibition of CDK9 (unknown origin); summary of the method: as §2
Sequence of Cyclin-dependent kinase 9 (P50750 whole entry): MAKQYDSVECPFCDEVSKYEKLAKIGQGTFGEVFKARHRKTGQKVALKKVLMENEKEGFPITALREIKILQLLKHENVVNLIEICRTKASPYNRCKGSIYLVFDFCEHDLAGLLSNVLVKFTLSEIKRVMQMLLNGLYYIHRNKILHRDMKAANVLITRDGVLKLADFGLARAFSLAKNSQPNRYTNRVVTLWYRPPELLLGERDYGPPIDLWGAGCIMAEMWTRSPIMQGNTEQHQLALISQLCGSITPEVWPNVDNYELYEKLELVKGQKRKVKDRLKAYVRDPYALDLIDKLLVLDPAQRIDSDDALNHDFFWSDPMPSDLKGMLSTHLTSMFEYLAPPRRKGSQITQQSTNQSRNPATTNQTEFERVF

[13] = Selectivity index, ratio of IC50 for human LO2 cells to IC50 for human HeLa cells; assay type: toxicity; conditions: LO2 cells versus HeLa cells, read-out: Ratio IC50; summary of the method: as §4
[14] = Selectivity index, ratio of IC50 for human LO2 cells to IC50 for human MCF7 cells; assay type: toxicity; conditions: LO2 cells versus MCF7 cells, read-out: Ratio IC50; summary of the method: as §4
[15] = Selectivity index, ratio of IC50 for human LO2 cells to IC50 for human LNCAP cells; assay type: toxicity; conditions: LO2 cells versus LNCAP cells, read-out: Ratio IC50; summary of the method: as §4
HeLa = assay: Cytotoxicity in human HeLa cells assessed as reduction in cell viability incubated for 72 hrs by MTT assay; assay type: functional, cell-based; summary of the method: as §6
A549 [16] = assay: Cytotoxicity in human A549 cells assessed as reduction in cell viability incubated for 72 hrs by MTT assay
HepG2 [17] = assay: Induction of apoptosis in human HepG2 cells assessed as apoptosis level at 6 uM incubated for 24 hrs by FITC-labelled Annexin V/PI staining based flow cytometry (reference value: 2.6%); assay type: functional; summary of the method: as §1
LNCaP = assay: Cytotoxicity in human LNCAP cells assessed as reduction in cell viability incubated for 72 hrs by MTT assay; assay type: functional, cell-based; summary of the method: as §6
HepG2 [18] = assay: Induction of ROS generation in human HepG2 cells at 2 to 6 uM incubated for 24 hrs by DCFH-DA staining based flow cytometry; assay type: functional, cell-based
Summary of the method: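 HepG2 seeded at 6×10^4 cells/well and grown 24 h, then treated 24 h with 2, 4 or 6 µM. Washed with PBS and serum-free medium, loaded with serum-free DCFH-DA 30 min at 37 °C, washed twice cold. Fluorescence read by flow cytometry at 488/525 nm. Mean ± SEM, n = 3.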

HepG2 [19] = assay: Ratio of cytotoxicity in human HepG2 cells at 1 uM in presence of 5 mM NAC incubated for 48 hrs by MTT assay to cytotoxicity in human HepG2 cells at 1 uM in absence of 5 mM NAC incubated for 48 hrs by MTT assay; assay type: functional; summary of the method: as §3
A549 [20] = assay: Cytotoxicity in human A549 cells assessed as reduction in cell viability incubated for 72 hrs by MTT assay; conditions: A549, 72 h
HepG2 [21] = assay: Ratio of cytotoxicity in human HepG2 cells at 10 uM in presence of 5 mM NAC incubated for 48 hrs by MTT assay to cytotoxicity in human HepG2 cells at 10 uM in absence of 5 mM NAC incubated for 48 hrs by MTT assay; assay type: functional; summary of the method: as §3

CN1CCN(CCCCOc2c(OCc3ccc(C#N)cc3)cc(O)c3c(=O)cc(-c4ccccc4)oc23)CC1
Activity (HepG2 [1]): inactive | IC50 [2]: 6.7 µM | Ratio (HepG2 [3]): 5.5 | IC50 [4]: 35 µM | selectivity ratio [5]: 4.3 to 27 | selectivity ratio [6]: 4.3 to 27 | Activity (HepG2 [7]): Dose-dependent effect | Activity (L02 [8]): Toxic | Activity (B16): Dose-dependent effect | IC50 (B16; B16, 72 h): 3.7 µM | Activity (HepG2 [9]): Dose-dependent effect | IC50 (HepG2 [9]; HepG2, 72 h): 0.59 µM | Activity (L02 [10]): Non-Toxic | Activity (MCF7): Dose-dependent effect | IC50 (MCF7; MCF7, 72 h): 2.42 µM | selectivity ratio [11]: 27 | IC50 [12]: 0.87 µM | selectivity ratio [13]: 4.3 to 27 | selectivity ratio [14]: 4.3 to 27 | selectivity ratio [15]: 4.3 to 27 | Activity (HeLa): Dose-dependent effect | IC50 (HeLa): 2.65 µM | Activity (A549 [16]): Dose-dependent effect | Activity (HepG2 [17]): 30.7% | Activity (LNCaP): Dose-dependent effect | IC50 (LNCaP): 1.72 µM | Activity (HepG2 [18]): Dose-dependent effect | Ratio (HepG2 [19]): 2.7 | IC50 (A549 [20]): 2.14 µM | Ratio (HepG2 [21]): 7
